The nature of data set [1]: Tmax in juvenile breast-fed Sprague-Dawley rat at 30 mg/kg, po administered as water solution by HPLC-tandem mass spectrometry. It counts as ADME, organism-based. Details: dose 30 mg/kg, route oral; call rule not given here. Particulars: in vivo. The method, boiled down: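 Seven-day-old Sprague-Dawley pups, males and females, 15 per group, were gavaged with 30 mg/kg (10 ml/kg). Breast-fed pups stayed with their dams; fasted pups were removed from 8 h predose through 5 h. Cardiac blood was drawn under isoflurane at 0.25, 0.5, 1, 2 and 5 h (composite, n=3/time point), with dichlorvos added. Plasma was analyzed by HPLC-MS/MS and Tmax read graphically.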

Data set [2] in a line: AUC(0 to 24 hrs) in healthy human at 150 mg, po administered as single dose by HPLC-tandem mass spectrometry under fasting conditions. In kind it is ADME, organism-based. Further details: dose 150 mg, time < 24 hr, route oral. Particulars: plasma. A digest of the protocol: (§1)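 Open-label crossover in 18 healthy volunteers (9 male, 9 female, mean age 26). Each received marketed oseltamivir 150 mg orally, once fasted from midnight and once after a high-fat, high-calorie breakfast, with a 7-10 day washout. Plasma and urine collected over 0-72 h and analysed by HPLC-MS/MS. AUC and Cmax compared after log transformation.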

Data set [3] in a line: Cmax in juvenile fasted Sprague-Dawley rat at 30 mg/kg, po administered as 125 mM aqueous Gly-Sar solution by HPLC-tandem mass spectrometry. It counts as ADME, organism-based. Details: dose 30 mg/kg, route oral. Particulars: in vivo. The method, boiled down: (§2)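 7-day-old Sprague-Dawley pups (9.7-18.9 g, both sexes), 15 per group. Given 30 mg/kg by oral gavage (10 ml/kg); breast-fed pups stayed with dams, fasted pups were removed 8 h before dosing. Blood taken by cardiac puncture under isoflurane at 0.25, 0.5, 1, 2 and 5 h, n=3 per time point (composite design). Dichlorvos-treated plasma assayed by LC-MS/MS; AUC0-5h by noncompartmental analysis.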

Data set [4] is described as follows: Drug excretion in healthy human urine assessed as unchanged drug level at 150 mg, po administered as single dose by HPLC-tandem mass spectrometry under fasting conditions. It counts as ADME, organism-based. Particulars: read-out: Drug excretion. The method, boiled down:
as §1

A short description of data set [5]: Tmax in healthy human at 150 mg, po administered as single dose by HPLC-tandem mass spectrometry under fed conditions. In kind it is ADME, organism-based. Particulars: in vivo. A digest of the protocol: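 Open-label crossover food-effect study in 18 healthy volunteers (9 male, 9 female, mean age 26). Each received a single 150 mg oral dose of the marketed formulation, once fasting from midnight and once after a high-fat, high-calorie breakfast, separated by a 7–10 day washout. Plasma and urine were collected over 0–72 h and assayed by HPLC-MS/MS for oseltamivir and carboxylate.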

A short description of data set [6]: AUC(0 to infinity) in adult fasted Sprague-Dawley rat at 30 mg/kg, po administered as solution in bovine milk by HPLC-tandem mass spectrometry. In kind it is ADME, organism-based. Details: time infinity, dose 30 mg/kg, route oral. Particulars: in vivo. A digest of the protocol:
(§3)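 Adult male Sprague-Dawley rats (243-283 g), jugular-cannulated, fasted from 6 h before dosing through the 6-h study. Given 30 mg/kg orally (free base) at 10 ml/kg, n=3/group. Blood sampled at 0.25-6 h into K2EDTA with dichlorvos esterase inhibitor. Plasma assayed by LC-MS/MS (0.1-500 μg/l). Noncompartmental analysis: linear-trapezoid AUC; infinity extrapolation via log-linear terminal λz.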

Data set [7] is described as follows: AUC(0 to 6 hrs) in adult fed Sprague-Dawley rat at 30 mg/kg, po administered as solution in bovine milk by HPLC-tandem mass spectrometry. In kind it is ADME, organism-based. Further details: time < 6 hr, dose 30 mg/kg, route oral. Particulars: in vivo. A digest of the protocol:
(§4)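 Sprague-Dawley males, 7-8 weeks, 243-283 g, jugular-cannulated, 3 days' recovery; fed (chow ad libitum). Single oral dose of 30 mg/kg (free base) at 10 ml/kg; 3 rats/group. Jugular blood taken at 0.25-24 h into K2EDTA with dichlorvos, kept on ice. Plasma analysed by validated LC-MS/MS (0.1-500 μg/l). Noncompartmental analysis; AUC by linear trapezoid, AUC0-∞ extrapolated using λz.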

Data set [8] can be described thus: Apparent oral clearance in healthy human at 150 mg, po administered as single dose by HPLC-tandem mass spectrometry under fasting conditions. It counts as ADME, organism-based. Particulars: in vivo. The method, boiled down: as §1
Data set [9] can be described thus: AUC(0 to 24 hrs) in adult fed Sprague-Dawley rat at 30 mg/kg, po administered as water solution by HPLC-tandem mass spectrometry. Details: time < 24 hr, dose 30 mg/kg, route oral. Particulars: plasma. In kind it is ADME, organism-based. A digest of the protocol: as §4
A short description of data set [10]: AUC(0 to 6 hrs) in adult fasted Sprague-Dawley rat at 30 mg/kg, po administered as 125 mM aqueous Gly-Sar solution by HPLC-tandem mass spectrometry. Particulars: plasma. In kind it is ADME, organism-based. Further details: time < 6 hr, dose 30 mg/kg, route oral. The method, boiled down:
as §3

Data set [11] is described as follows: Tmax in adult fed Sprague-Dawley rat at 30 mg/kg, po administered as solution in bovine milk by HPLC-tandem mass spectrometry. Details: dose 30 mg/kg, route oral. In kind it is ADME, organism-based. Particulars: in vivo. The method, boiled down:
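Cannulated adult male Sprague-Dawley rats with chow ad libitum, 3 per vehicle, were given oral 30 mg/kg (10 ml/kg). Plasma analysis was by HPLC-MS/MS, with Tmax taken graphically from concentration-time profiles.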

The nature of data set [12]: AUC(0 to 5 hrs) in juvenile breast-fed Sprague-Dawley rat at 30 mg/kg, po administered as water solution by HPLC-tandem mass spectrometry. In kind it is ADME, organism-based. Details: time < 5 hr, dose 30 mg/kg, route oral. Particulars: plasma. A digest of the protocol: as §2
Data set [13] is described as follows: Drug uptake in CHOK1 cells at 5 to 100 uM after 10 mins by HPLC coupled with radiodetection analysis. In kind it is ADME, cell-based, Cricetulus griseus. Particulars: chinese hamster, cho-k1, 10 min.
Data set [14] is described as follows: Apparent oral clearance in healthy human at 150 mg, po administered as single dose by HPLC-tandem mass spectrometry under fed conditions. In kind it is ADME, organism-based. Particulars: in vivo. The method, boiled down: as §1
Data set [15] in a line: AUC(0 to 6 hrs) in adult fed Sprague-Dawley rat at 30 mg/kg, po administered as water solution by HPLC-tandem mass spectrometry. In kind it is ADME, organism-based. Details: time < 6 hr, dose 30 mg/kg, route oral. Particulars: plasma. A digest of the protocol: as §4
Data set [16] can be described thus: AUC(0 to infinity) in adult fasted Sprague-Dawley rat at 30 mg/kg, po administered as water solution by HPLC-tandem mass spectrometry. It counts as ADME, organism-based. Details: time infinity, dose 30 mg/kg, route oral. Particulars: plasma. The method, boiled down: as §3
Data set [17] in a line: Drug uptake in CHOK1 cells at pH 5 by HPLC coupled with radiodetection analysis. Particulars: chinese hamster, cho-k1, pH 5. It counts as ADME, cell-based, Cricetulus griseus.
Data set [18] can be described thus: Cmax in adult fasted Sprague-Dawley rat at 30 mg/kg, po administered as solution in bovine milk by HPLC-tandem mass spectrometry. It counts as ADME, organism-based. Details: dose 30 mg/kg, route oral. Particulars: in vivo. The method, boiled down:
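Adult cannulated Sprague-Dawley rats, fasted (from 6 h predose) or fed, dosed orally at 30 mg/kg (10 ml/kg), 3 per group. Serial jugular plasma with dichlorvos stabilisation, measured by LC-MS/MS. Cmax read graphically from the concentration-time profile.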

Data set [19] in a line: Cmax in juvenile fasted Sprague-Dawley rat at 30 mg/kg, po administered as water solution by HPLC-tandem mass spectrometry. In kind it is ADME, organism-based. Details: dose 30 mg/kg, route oral. Particulars: in vivo. The method, boiled down:
as §2

The nature of data set [20]: Drug uptake in CHOK1 cells expressing human PEPT1 at pH 6 by HPLC coupled with radiodetection analysis. Particulars: chinese hamster, cho-k1, pH 6. It counts as ADME, cell-based, Cricetulus griseus. A digest of the protocol:
(§5)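 Accumulation of [14C]oseltamivir or its carboxylate in CHO-PEPT1 versus CHO-K1 cells. Conditions varied: KH buffer (with MES) or Hanks' balanced salt solution, pH 5 or 6 readjusted after substrate addition, 30 s to 15 min at 37°C. Uptake was quenched with ice-cold PBS-BSA, followed by Triton X-100 lysis, scintillation counting, and BCA protein normalization. HPLC-radiodetection checked ester stability.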

A short description of data set [21]: AUC(0 to infinity) in healthy human at 150 mg, po administered as single dose by HPLC-tandem mass spectrometry under fed conditions. It counts as ADME, organism-based. Further details: dose 150 mg, time infinity, route oral. Particulars: plasma. The method, boiled down: as §1
The nature of data set [22]: Drug uptake in CHOK1 cells expressing human PEPT1 incubated for 30s to 15 mins by HPLC coupled with radiodetection analysis. It counts as ADME, cell-based, Cricetulus griseus. Particulars: chinese hamster, cho-k1, 0.25 h. The method, boiled down: as §5
The nature of data set [23]: AUC(0 to 5 hrs) in juvenile fasted Sprague-Dawley rat at 30 mg/kg, po administered as 125 mM aqueous Gly-Sar solution by HPLC-tandem mass spectrometry. It counts as ADME, organism-based. Particulars: plasma. Further details: time < 5 hr, dose 30 mg/kg, route oral. The method, boiled down: as §2

The Tmax is the time from dosing to the highest level. The AUC(0-t) is the area under the concentration-time curve up to a stated or last time point. Low values mean low exposure, high ones high exposure. A word on the Cmax: it is the peak of the concentration-time curve. In general, AUC(0-inf) refers to total exposure, with the tail of the curve extrapolated. Lower therefore signals less exposure. Broadly, the CL/F is the apparent clearance, not corrected for the fraction that reaches the circulation.

With `CCC(CC)O[C@@H]1C=C(C(=O)O)C[C@H](N)[C@H]1NC(C)=O` [OSELTAMIVIR CARBOXYLATE], the results for the Tmax in [1], in [5] and in data set [11] were 5 h, 5.42 h and 0.75 h, respectively. In addition, the AUC(0-t) at 24 h amounted to 5540 ng·h/mL in data set [2] and 5280 ng·h/mL in data set [9]. In addition, the figures for the Cmax in [3], in data set [18] and in data set [19] were 2710 ng/mL, 1630 ng/mL and 3100 ng/mL, respectively. Also, the dose excreted in [4] was 58.5%. The AUC(0-inf) in data set [6] is 6300 ng·h/mL; in data set [16], 6140 ng·h/mL; in [21], 6070 ng·h/mL. For the same compound, the exposure AUC(0-t) at 6 h in data set [7] is 4510 ng·h/mL; in data set [10], 8350 ng·h/mL; in [15], 3540 ng·h/mL. Moreover, the figures for the CL/F in [8] and in [14] were 371 mL/min and 385 mL/min, respectively. The AUC(0-t) at 5 h in data set [12] worked out at 5070 ng·h/mL; in [23] it was 10900 ng·h/mL. Moreover, the Drug uptake result in [13], in [17], in data set [20] and in data set [22] was “Active” in each case.
On to `CCOC(=O)C1=C[C@@H](OC(CC)CC)[C@H](NC(C)=O)[C@@H](N)C1` [OSELTAMIVIR], for which the Tmax came to 1 h in data set [1], 2.06 h in data set [5] and 0.41 h in data set [11]. Further, the AUC(0-t) at 24 h was determined as 238 ng·h/mL in [2] and 2510 ng·h/mL in data set [9]. The Cmax in data set [3] worked out at 10400 ng/mL; in data set [18], 1630 ng/mL; in data set [19] it was 10500 ng/mL. In data set [4], the dose excreted was found to be 3.09%. Also, the total exposure AUC(0-inf) in data set [6] is 3060 ng·h/mL; in data set [16] it was 2710 ng·h/mL; in [21], 287 ng·h/mL. Besides, the values for the AUC(0-t) at 6 h in data set [7], in data set [10] and in data set [15] were 2510 ng·h/mL, 3780 ng·h/mL and 2200 ng·h/mL, respectively. In addition, the CL/F in [8] amounted to 13000 mL/min; in data set [14], 9540 mL/min. For the same compound, the AUC(0-t) at 5 h is 20300 ng·h/mL in [12] and 27100 ng·h/mL in [23]. In addition, the Drug uptake result in data set [13], in data set [17], in [20] and in data set [22] was “Active” each time.

For the origin of these results see ChEMBL document CHEMBL3526035, “Role of the intestinal peptide transporter PEPT1 in oseltamivir absorption: in vitro and in vivo studies” (Drug Metab Dispos, 2012).
